From ChEMBL document CHEMBL1129371, “Bis tertiary amide inhibitors of the HIV-1 protease generated via protein structure-based iterative design” (J Med Chem, 1996)
Blank lines part the entries; values can stand above or below the molecule they belong to.

Columns and labels:
[1] = tested on: Human immunodeficiency virus 1; assay: (§1) Effective dose against inhibition of HIV-1 protease in CEM cells; format: functional; details: Human immunodeficiency virus 1, CCRF-CEM; read-out: ED50 (the source's name)
Method in brief: (§2)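 HIV-1-induced killing of CEM-SS cells; cell viability read by MTT tetrazolium metabolism. ED50 = concentration giving 50% inhibition of HIV-1-induced cell death. Run at Southern Research Institute.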

[2] = target: T1, Human immunodeficiency virus type 1 protease (Human immunodeficiency virus 1, UniProt Q72874); assay: Binding affinity against HIV-1 protease
[3] = Pharmacokinetic parameter Cmax determined after intravenous administration of 50 mg/kg to rat; format: ADME, organism-based; design: dose 50 mg/kg, route intravenous; details: in vivo
[4] = Pharmacokinetic parameter half life determined after intravenous administration of 50 mg/kg to rat; format: ADME, organism-based; design: dose 50 mg/kg, route intravenous; details: in vivo
[5] = Oral bioavailability in rat (dose 50 mg/kg); format: ADME, organism-based; details: in vivo
[6] = Pharmacokinetic parameter Cmax determined after oral administration of 50 mg/kg to rat; format: ADME, organism-based; design: dose 50 mg/kg, route oral; details: in vivo
[7] = Toxic concentration at which 50% of CEM-SS cells were viable (uninfected with virus) as determined by metabolism of MTT in(uM); format: toxicity, cell-based; details: human, read-out: TC50 (the source's name)
Method in brief: (§3)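 Uninfected CEM-SS cells; viability read by MTT metabolism. TC50 = concentration giving 50% reduction in number of viable cells; reported in μM.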

[8] = Toxic concentration at which 50% of CEM-SS cells were viable (uninfected with virus) as determined by metabolism of MTT; format: toxicity, cell-based; details: human, read-out: TC50 (the source's name); method in brief: as §3
[9] = Toxic concentration at which 50% of CEM-SS cells were viable (uninfected with virus) as determined by metabolism of MTT in(uM).; format: toxicity, cell-based; details: human, read-out: TC50 (the source's name); method in brief: as §3
[10] = tested on: Rattus norvegicus; assay: Fraction of compound bio available orally in rat at dosage 50(mg/kg) by po administration.; details: in vivo
[11] = Pharmacokinetic parameter half life determined after intravenous administration of 60 mg/kg to rat; format: ADME, organism-based; design: dose 60 mg/kg, route intravenous; details: in vivo
[12] = Pharmacokinetic parameter Cmax determined after intravenous administration of 60 mg/kg to rat; format: ADME, organism-based; design: dose 60 mg/kg, route intravenous; details: in vivo
[13] = target: T1, Human immunodeficiency virus type 1 protease; assay: Compound was tested for binding affinity against HIV protease
[14] = tested on: CCRF-CEM; assay: Antiviral activity againsy HIV-1 in CEM cells; format: functional; details: Homo sapiens, read-out: ED50 (the source's name); method in brief: as §2
[15] = tested on: Rattus norvegicus; assay: Pharmacokinetic parameter Cmax determined after oral administration of 50 mg/kg to rat; No levels; format: ADME, organism-based; design: dose 50 mg/kg, route oral; details: in vivo
[16] = Pharmacokinetic parameter half life determined after oral administration of 15 mg/kg to dog; format: ADME, organism-based, Canis lupus familiaris; design: dose 15 mg/kg, route oral; details: in vivo
[17] = Maximal concentration in monkey plasma after 25 mg/kg oral dose; format: ADME, organism-based; design: dose 25 mg/kg, route oral; details: simiiformes
[18] = Pharmacokinetic parameter Cmax determined after oral administration of 15 mg/kg to dog; details: in vivo
[19] = Fraction of compound bio available orally in rat at dosage 50(mg/kg) by po administration; format: ADME, organism-based; details: in vivo
[20] = Pharmacokinetic parameter Cmax determined after peroral administration of 25 mg/kg to monkey; No levels; format: ADME, organism-based; design: dose 25 mg/kg, route oral; details: simiiformes, in vivo, po
[21] = Pharmacokinetic parameter Cmax determined after peroral administration of 15 mg/kg to dog; format: ADME, organism-based, Canis lupus familiaris; design: dose 15 mg/kg, route oral; details: in vivo, po
[22] = Pharmacokinetic parameter Cmax determined after peroral administration of 25 mg/kg to monkey; format: ADME, organism-based; design: dose 25 mg/kg, route oral; details: simiiformes, in vivo, po
[23] = Pharmacokinetic parameter half life determined after intravenous administration of 25 mg/kg to monkey; format: ADME, organism-based; design: dose 25 mg/kg, route intravenous; details: simiiformes, in vivo
[24] = Pharmacokinetic parameter half life determined after peroral administration of 25 mg/kg to monkey; format: ADME, organism-based; design: dose 25 mg/kg, route oral; details: simiiformes, in vivo, po
[25] = Pharmacokinetic parameter half life determined after intravenous administration of 15 mg/kg to dog; format: ADME, organism-based, Canis lupus familiaris; design: dose 15 mg/kg, route intravenous; details: in vivo
[26] = Pharmacokinetic parameter Cmax determined after oral administration of 30 mg/kg abd antacid (CaCO3 dosed orally 10 min prior to and 60 min postdosing) to dog; details: in vivo
[27] = Fraction of compound bio available orally in monkey at dosage 25(mg/kg) by po administration.; details: primates, in vivo
[28] = Pharmacokinetic parameter Cmax determined after peroral administration of 50 mg/kg to rat; format: ADME, organism-based; design: dose 50 mg/kg, route oral; details: in vivo, po
[29] = Fraction of compound bio available orally in dog at dosage 15(mg/kg) by po administration.; format: ADME, organism-based, Canis lupus familiaris; details: in vivo
[30] = Pharmacokinetic parameter Cmax determined after oral administration of 30 mg/kg to dog; details: in vivo
[31] = Pharmacokinetic parameter half life determined after peroral administration of 30 mg/kg abd antacid (CaCO3 dosed orally 10 min prior to and 60 min postdosing) to dog; details: in vivo, po
[32] = Pharmacokinetic parameter Cmax determined after intravenous administration of 25 mg/kg to monkey; format: ADME, organism-based; design: dose 25 mg/kg, route intravenous; details: simiiformes, in vivo
[33] = Fraction of compound bio available orally in dog at dosage 30(mg/kg) by po administration.; format: ADME, organism-based, Canis lupus familiaris; details: in vivo
[34] = Pharmacokinetic parameter Cmax determined after peroral administration of 15 mg/kg to dog; details: in vivo, po
[35] = Pharmacokinetic parameter half life determined after peroral administration of 15 mg/kg to dog; details: in vivo, po
[36] = tested on: CEM-SS; assay: as §1; format: functional; details: Homo sapiens, read-out: ED50 (the source's name); method in brief: as §2

SMILES: CCCC(CC)(CC)N(CCO)C(=O)c1cc(C)ccc1CC(O)CCc1ccccc1C(=O)N(CCO)C1(CC)CCCC1 (configuration not stated)
EC50 [1]: 1370 nM
Ki [2]: 6 nM

SMILES: CCC1(N(CCO)C(=O)c2ccccc2CCC(O)Cc2ccc(C)cc2C(=O)N(CCC(O)CO)C(C)(C)c2ccccc2)CCCC1 (configuration not stated)
EC50 [1]: 860 nM
Cmax [3]: 111000 ng/mL
Ki [2]: 10 nM
half-life [4]: 1.3 h
bioavailability [5]: 2%
Cmax [6]: 840 ng/mL

SMILES: CCC1(N(CCO)C(=O)c2ccccc2CCC(O)Cc2ccc(C)cc2C(=O)N(CCO)C2(c3ccccc3)CCCC2)CCCC1 (configuration not stated)
EC50 [1]: 790 nM
Ki [2]: 0.4 nM

SMILES: Cc1ccc(CCC(O)Cc2ccccc2C(=O)N(CCO)C(C)(C)c2ccccc2)c(C(=O)N(CCO)C(C)(C)C)c1 (configuration not stated)
EC50 [1]: 4900 nM
Ki [2]: 150 nM

SMILES: CC(C)(C)NC(=O)c1ccccc1CCC(O)Cc1ccccc1C(=O)NC(C)(C)C (configuration not stated)
Ki [2]: 20000 nM

Ki [2]: 34000 nM
SMILES: CC(C)(C)NC(=O)c1ccccc1SCC(O)Cc1ccccc1C(=O)N(CCO)C(C)(C)C (configuration not stated)

SMILES: CC(C)(C)N(CCO)C(=O)c1ccccc1CCC(O)Cc1ccccc1C(=O)N(CCO)C(C)(C)c1ccc2ccccc2c1 (configuration not stated)
EC50 [1]: 7200 nM
Ki [2]: 145 nM

SMILES: CCCC(CC)(CC)N(CCO)C(=O)c1ccccc1CC(O)CCc1ccccc1C(=O)N(CCO)C(C)(C)C (configuration not stated)
EC50 [1]: 3700 nM
Ki [2]: 110 nM

SMILES: CC(C)(c1ccccc1)N(CCO)C(=O)c1ccccc1CCC(O)Cc1ccccc1C(=O)N(CCO)C(C)(C)c1ccccc1 (configuration not stated)
EC50 [1]: 2200 nM
Ki [2]: 21 nM
CC50 [7]: 122000 nM

SMILES: CCN(C(=O)c1ccccc1CC(O)CCc1ccccc1C(=O)N(CCO)C1(CC)CCCC1)C(C)(C)c1ccccc1 (configuration not stated)
EC50 [1]: 1700 nM
Ki [2]: 51 nM

EC50 [1]: 20 nM
SMILES: CC(C)(C)NC(=O)c1ccccc1C[C@@H](O)[C@H](Cc1ccccc1)NC(=O)[C@H](CC(N)=O)NC(=O)c1cnc2ccccc2c1
CC50 [8]: 122000 nM

EC50 [1]: 36000 nM
SMILES: CC(C)(C)N(CCO)C(=O)c1ccccc1CCC(O)Cc1ccccc1C(=O)N(CCO)C(C)(C)C (configuration not stated)
CC50 [9]: > 150000 nM

SMILES: CCC1(N(CCO)C(=O)c2ccccc2CCC(O)Cc2ccc(C)cc2C(=O)N(CCO)C(C)(C)c2ccc(OCCN3CCOCC3)cc2)CCCC1 (configuration not stated)
EC50 [1]: 840 nM
Ki [2]: 9 nM

SMILES: CCC1(N(CCO)C(=O)c2ccccc2CCC(O)Cc2ccc(C)cc2C(=O)N(CCO)C(C)(C)c2ccc(OCc3cccnc3)cc2)CCCC1 (configuration not stated)
EC50 [1]: 650 nM
Ki [2]: 2 nM
bioavailability [10]: 5%
half-life [11]: 1 h
Cmax [12]: 87200 ng/mL
Cmax [6]: 860 ng/mL

SMILES: CCC1(N(CCO)C(=O)c2ccccc2CCC(O)Cc2ccc(C)cc2C(=O)N(CC2COC(C)(C)OC2)C(C)(C)c2ccccc2)CCCC1 (configuration not stated)
Ki [13]: 4 nM
EC50 [14]: 590 nM

SMILES: Cc1ccc(CC(O)CCc2ccccc2C(=O)N(CCO)C(C)(C)C)c(C(=O)N(CCO)C(C)(C)c2ccccc2)c1 (configuration not stated)
EC50 [1]: 4200 nM
Ki [2]: 63 nM

SMILES: CC(C)(C)N(CCO)C(=O)c1ccccc1CCC(O)Cc1ccccc1C(=O)N(CCO)[C@@]12CCCC[C@@H]1CCC2 (relative stereo)
EC50 [1]: 7600 nM
Ki [2]: 64 nM

SMILES: CCC1(N(CCO)C(=O)c2ccccc2CCC(O)Cc2ccc(C)cc2C(=O)N(CCO)C(C)(C)c2ccc(O)cc2)CCCC1 (configuration not stated)
EC50 [1]: 880 nM
Cmax [3]: 41300 ng/mL
Ki [2]: 6 nM
half-life [4]: 1.4 h
bioavailability [5]: 0%
Cmax [15]: No levels

SMILES: Cc1ccc(CC(O)CCc2ccccc2C(=O)N(CCO)C(C)(C)c2ccccc2)c(C(=O)N(CCO)C(C)(C)c2ccccc2)c1 (configuration not stated)
EC50 [1]: 810 nM
Cmax [3]: 88900 ng/mL
half-life [16]: 2.07 h
Cmax [17]: 860 ng/mL
Ki [2]: 18 nM
half-life [4]: 0.5 h
Cmax [18]: 390 ng/mL
bioavailability [19]: 34%
Cmax [6]: 1200 ng/mL

EC50 [1]: 720 nM
Cmax [3]: 111000 ng/mL
Ki [2]: 2 nM
half-life [4]: 1.7 h
bioavailability [5]: 31%
Cmax [20]: No levels
Cmax [21]: 590 ng/mL
Cmax [6]: 1400 ng/mL
SMILES: CCC1(N(CCO)C(=O)c2ccccc2CCC(O)Cc2ccc(Cl)cc2C(=O)N(CCO)C(C)(C)c2ccccc2)CCCC1 (configuration not stated)
CC50 [9]: 97000 nM

SMILES: CCC1(N(CCO)C(=O)c2ccccc2CCC(O)Cc2ccc(C)cc2C(=O)N(CCO)C(C)(C)c2ccccc2)CCCC1 (configuration not stated)
EC50 [1]: 780 nM
Cmax [3]: 88400 ng/mL
Cmax [22]: 1910 ng/mL
half-life [23]: 1.08 h
CC50 [9]: 103000 nM
Ki [2]: 8 nM
half-life [24]: 1.07 h
half-life [25]: 0.24 h
Cmax [26]: 3260 ng/mL
half-life [4]: 1.3 h
bioavailability [27]: 32%
bioavailability [5]: 39%
Cmax [28]: 2780 ng/mL
bioavailability [29]: 3%
Cmax [30]: 690 ng/mL
half-life [31]: 0.52 h
Cmax [32]: 18300 ng/mL
bioavailability [33]: 33%

SMILES: CCC1(N(CCO)C(=O)c2ccccc2CCC(O)Cc2ccc(C)cc2C(=O)N(CC(CO)CO)C(C)(C)c2ccccc2)CCCC1 (configuration not stated)
EC50 [1]: 950 nM
Cmax [3]: 52200 ng/mL
Cmax [22]: 810 ng/mL
Ki [2]: 10 nM
half-life [4]: 1 h
Cmax [34]: 1170 ng/mL
bioavailability [5]: 7%
half-life [35]: 0.34 h
Cmax [6]: 1160 ng/mL

EC50 [1]: 3400 nM
Ki [2]: 90 nM
SMILES: CC(C)(C)N(CCO)C(=O)c1ccccc1CCC(O)Cc1ccccc1C(=O)N(CCO)C(C)(C)c1ccccc1 (configuration not stated)
CC50 [9]: > 150000 nM

SMILES: CCC1(N(CCO)C(=O)c2ccccc2CCC(O)Cc2ccc(C)cc2C(=O)N(CCO)C(C)(C)C2CCOCC2)CCCC1 (configuration not stated)
EC50 [1]: 1110 nM
Ki [2]: 35 nM

SMILES: CC(C)(C)N(CCO)C(=O)c1ccccc1CCC(O)Cc1ccccc1C(=O)N(CCO)C(C)(C)Cc1ccccc1 (configuration not stated)
Ki [2]: 1300 nM

EC50 [36]: 2 nM
Ki [13]: 0.9 nM
SMILES: CC(C)(C)NC(=O)[C@@H]1C[C@@H]2CCCC[C@@H]2CN1C[C@@H](O)[C@H](Cc1ccccc1)NC(=O)[C@H](CC(N)=O)NC(=O)c1cnc2ccccc2c1
CC50 [8]: > 10000 nM

SMILES: CC(C)(C)N(CCO)C(=O)c1ccccc1CC(O)CSc1ccccc1C(=O)N(CCO)C(C)(C)C (configuration not stated)
Ki [2]: 18000 nM
